Results on 51 molecules are retold here after ChEMBL document CHEMBL1141653, “New bis(2-aminoimidazoline) and bisguanidine DNA minor groove binders with potent in vivo antitrypanosomal and antiplasmodial activity” (J Med Chem, 2008).

Assay [1] relates to Trypanosoma brucei rhodesiense. Nature of the assay: Antitrypanosomal activity against Trypanosoma brucei rhodesiense STIB900. Format: functional, organism-based. Summed up: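 Bloodstream forms (10⁴ per well) in MEM with 15% heat-inactivated horse serum, 25 mM HEPES, 2-mercaptoethanol, hypoxanthine. 3-fold serial dilutions from 90 to 0.123 µg/mL, in duplicate. Incubation 72 h at 37 °C, 5% CO₂. Resazurin then added for 2–4 h more. Fluorescence read at ex 536 / em 588 nm.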

For assay [2], the system named is Plasmodium falciparum. Nature of the assay: Antiplasmodial activity against Plasmodium falciparum K1 in [3H]hypoxanthine incorporation assay. Type of assay: functional, organism-based. The note with it: K1, 72 h. The method in brief: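 K1 erythrocytic stages in RPMI 1640 without hypoxanthine with AlbuMax, human A⁺ red cells at 2.5% hematocrit, 0.3% parasitemia. Compounds taken from 10 mg/mL DMSO stock, tested as serial doubling dilutions at 37 °C in 4% CO₂/3% O₂/93% N₂. After 48 h, ³H-hypoxanthine (0.5 µCi) added for 24 h more; incorporation by scintillation counting. IC₅₀ from sigmoidal curves.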

Assay [3] relates to L6. Description: Cytotoxicity against rat L6 cells. Type of assay: cell-based.
A short description of assay [4]: Selectivity index, ratio of IC50 for rat L6 cells to IC50 for Trypanosoma brucei rhodesiense STIB900. Format: functional. The method in brief:
(§1)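 Ratio of the IC₅₀ on L-6 rat skeletal myoblasts to the parasite IC₅₀. Cytotoxicity measured in RPMI 1640 with L-glutamine and 10% FBS, serial dilutions 90 to 0.123 µg/mL, duplicate. After 72 h, Alamar blue (resazurin) added for 2 h. Fluorescence read at ex 536 / em 588 nm.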

Assay [5] can be described thus: Selectivity index, ratio of IC50 for rat L6 cells to IC50 for Plasmodium falciparum K1. Type of assay: functional. Summed up: as §1
The nature of assay [6]: Binding affinity for DNA assessed as thermal melting temperature. Summed up:
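Thermal melting of poly(dA)·poly(dT): DNA at 40 µM base with compound at 12 µM (ratio 0.3) in MES 0.01 M / EDTA 0.001 M buffer, pH 6.25. A260 followed from 20 to 95 °C at 0.5 °C/min. Value is ΔTm.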

For assay [7], the system named is Ferriprotoporphyrin IX. Description: Inhibition of ferriprotoporphyrin 9 biomineralization at 1 mg/ml. Type of assay: functional. The method in brief: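 β-Hematin formation: hemin chloride (0.5 mg/mL in DMSO) with 0.5 M sodium acetate pH 4.4 and drug dilutions, 37 °C for 18–24 h. Pellet washed with DMSO, dissolved in 0.1 N NaOH, A405 read. Percent inhibition relative to solvent control. IC₅₀ derived, or percent inhibition at 1 mg/mL (highest concentration) given when no IC₅₀.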

As for `N=C(N)Nc1ccc2c(c1)OCO2`, the results for the IC50 in assay [1], in assay [2] and in assay [3] were 146 µM, more than 23 µM and more than 417 µM, respectively.
The matching figures for `c1ccc(Sc2ccc(NC3=NCCN3)cc2)cc1`: 1.9 µM, 1.2 µM and 28.5 µM.
Regarding `N=C(N)Nc1ccc(S(=O)(=O)c2ccc(NC(=N)N)cc2)cc1`, the IC50 in assay [1] is 4.3 µM; in assay [2] it was 0.444 µM; in assay [3], more than 222 µM. In addition, the “Ratio IC50” value is given as more than 51 in assay [4] and more than 500 in assay [5]. Further, the thermal shift (ΔTm) in assay [6] turned out to be 12.8 °C.
On to `Cc1ccc(NC(=N)N)cc1C`, for which the values for the half-maximal inhibitory concentration (IC50) in assay [1], in assay [2] and in assay [3] were 39.9 µM, 12.2 µM and 190 µM, respectively.
The matching figures for `c1cc2c(cc1NC1=NCCN1)CCC2`: 9.2 µM, 5.3 µM and more than 378 µM.
For `c1cc2c(cc1NC1=NCCN1)OCCO2` the same measures were 68.4 µM, more than 19 µM and more than 351 µM.
The matching figures for `N=C(N)Nc1ccc(NC(=O)Nc2ccccc2)cc1`: 32.9 µM, 4.1 µM and more than 234 µM.
As to `CCOC(CNC(=N)Nc1ccc(Cc2ccc(NC(=N)NCC(OCC)OCC)cc2)cc1)OCC`, the IC50 in assay [1] was 0.316 µM; in assay [2], 0.036 µM; in assay [3], more than 175 µM. The “Ratio IC50” value in assay [4] is on record as more than 553; in assay [5], more than 4861. Further, the shift in melting temperature (ΔTm) in assay [6] amounted to 5.3 °C.
For the molecule `O=C(Nc1ccccc1)c1ccc(NC2=NCCN2)cc1`, the half-inhibitory concentration (IC50) in assay [1] is 42.9 µM; in assay [2] it was more than 15 µM; in assay [3] it was more than 284 µM.
For `CSc1ccc(NC2=NCCN2)cc1` the same measures were 7.3 µM, 1.7 µM and 174 µM.
`O=C(Nc1ccccc1)Nc1ccc(NC2=NCCN2)cc1`: the IC50 was 45.4 µM in assay [1], 3.4 µM in assay [2] and more than 219 µM in assay [3].
Take `N=C(N)Nc1ccc2c(c1)CCC2`: the IC50 was 0.99 µM in assay [1], 0.95 µM in assay [2] and 73.7 µM in assay [3].
The matching figures for `O=C(c1ccccc1)c1ccc(NC2=NCCN2)cc1`: 9.4 µM, 5.2 µM and 226 µM.
Turning to `N=C(N)Nc1ccc(N2CCCCC2)cc1`, the figures for the half-maximal inhibitory concentration (IC50) in assay [1], in assay [2] and in assay [3] were 48.6 µM, 7.9 µM and 232 µM, respectively.
In the case of `Nc1ccc(NC2=NCCN2)cc1`, the results for the IC50 in assay [2] and in assay [3] were 15 µM and more than 423 µM, respectively.
`O=C(Nc1ccc(NC2=NCCN2)cc1)c1ccccc1`: the 50% inhibitory concentration (IC50) in assay [1] is 94.7 µM; in assay [2], more than 15 µM; in assay [3] it was more than 284 µM.
For `CC(=O)c1ccc(NC(=N)N)cc1` the same measures were 155 µM, more than 23 µM and more than 421 µM.
The matching figures for `COc1ccc(NC2=NCCN2)cc1OC`: 84.2 µM, 14.8 µM and more than 349 µM.
For `CSc1ccc(NC(=N)N)cc1` the same measures were 5.9 µM, 1.3 µM and 240 µM.
Turning to `CC(C)(C)OC(=O)N1CCN(C(=O)OC(C)(C)C)C1=Nc1ccc(S(=O)(=O)c2ccc(N=C3N(C(=O)OC(C)(C)C)CCN3C(=O)OC(C)(C)C)cc2)cc1`, the concentration for half-maximal inhibition (IC50) is 2.6 µM in assay [1], 0.055 µM in assay [2] and 56.4 µM in assay [3]. The molecule further displayed an inhibition in assay [7] of 27%. In assay [5], the “Ratio IC50” value came to 1025.
With `c1cc(N2CCCCC2)ccc1NC1=NCCN1`, the concentration for half-maximal inhibition (IC50) in assay [1] was 50.4 µM; in assay [2], 12 µM; in assay [3] it was more than 283 µM.
As for `N=C(N)Nc1ccc(C(=O)c2ccccc2)cc1`, the IC50 in assay [1] is 14.4 µM; in assay [2], more than 18 µM; in assay [3], 118 µM.
For `N=C(N)Nc1ccc2c(c1)OCCO2` the same measures were 150 µM, 9 µM and more than 391 µM.
For `Cc1ccc(NC(=N)N)cc1` the same measures were 164 µM, more than 27 µM and more than 484 µM.
For the molecule `N=C(N)c1ccc(OCCCCCOc2ccc(C(=N)N)cc2)cc1`, the ΔTm in assay [6] is 32.3 °C.
`CCN(CC)c1ccc(NC2=NCCN2)cc1`: the IC50 in assay [1] was 40.1 µM; in assay [2], 15 µM; in assay [3] it was more than 444 µM.
Regarding `c1cc2c(cc1NC1=NCCN1)OCO2`, the results for the concentration for half-maximal inhibition (IC50) in assay [1], in assay [2] and in assay [3] were 93.5 µM, more than 20 µM and more than 372 µM, respectively.
For `c1ccc(Oc2ccc(NC3=NCCN3)cc2)cc1` the same measures were 5 µM, 5.7 µM and 167 µM.
Consider `Cc1ccc(NC2=NCCN2)cc1C`, for which the half-inhibitory concentration (IC50) in assay [1] was 49.8 µM; in assay [2] it was 17.1 µM; in assay [3], more than 398 µM.
The matching figures for `N=C(N)Nc1ccc(NC(=S)Nc2ccccc2)cc1`: 1.3 µM, 8.7 µM and more than 225 µM.
The matching figures for `N=C(N)Nc1ccc(N)cc1`: 311 µM, more than 26 µM and 132 µM.
For `S=C(Nc1ccccc1)Nc1ccc(NC2=NCCN2)cc1` the same measures were 2.6 µM, 3.1 µM and 91.1 µM.
For the molecule `N=C(N)Nc1ccc(C(=O)c2ccc(NC(=N)N)cc2)cc1`, the IC50 stood at 0.206 µM in assay [1], 0.068 µM in assay [2] and 2.7 µM in assay [3]. The figures for the “Ratio IC50” value in assay [4] and in assay [5] were 13 and 40, respectively. For the same molecule, in assay [6], the shift in melting temperature (ΔTm) amounted to 27.6 °C.
Take `N=C(N)Nc1ccc(Nc2ccccc2)cc1`: the figures for the IC50 in assay [1], in assay [2] and in assay [3] were 4.8 µM, 1.6 µM and 49.5 µM, respectively.
For the molecule `Nc1nc(N)nc(Nc2ccc([As]3SCC(CO)S3)cc2)n1` (centres undefined) [MELARSOPROL], the half-inhibitory concentration (IC50) in assay [2] was 5.5 µM.
For the molecule `c1ccc(Nc2ccc(NC3=NCCN3)cc2)cc1`, the concentration for half-maximal inhibition (IC50) in assay [1] was 1.2 µM; in assay [2] it was 0.549 µM; in assay [3], 90.7 µM.
As for `N=C(N)Nc1ccc(C(=O)Nc2ccccc2)cc1`, the IC50 in assay [1] is 87.4 µM; in assay [2], 13.3 µM; in assay [3], more than 309 µM.
For `c1ccc(Cc2ccc(NC3=NCCN3)cc2)cc1` the same measures were 4.9 µM, 1.7 µM and 73 µM.
The matching figures for `N=C(N)Nc1ccc(Cc2ccccc2)cc1`: 15.9 µM, 3.8 µM and 43.9 µM.
Regarding `N=C(N)Nc1ccc(Oc2ccccc2)cc1`, the values for the IC50 in assay [1], in assay [2] and in assay [3] were 18.8 µM, 7.9 µM and 59.9 µM, respectively.
Consider `CCN(CC)c1ccc(NC(=N)N)cc1`, for which the values for the IC50 in assay [1], in assay [2] and in assay [3] were 2.4 µM, 5.7 µM and 78.1 µM, respectively.
The matching figures for `COc1ccc(NC(=N)N)cc1OC`: 237 µM, 14.8 µM and more than 388 µM.
Consider `O=S(=O)(c1ccc(NC2=NCCN2)cc1)c1ccc(NC2=NCCN2)cc1`, for which the IC50 in assay [1] is 32.4 µM; in assay [2], 5.6 µM; in assay [3], more than 196 µM. The “Ratio IC50” value was more than 6 in assay [4] and more than 35 in assay [5]. Besides, the ΔTm in assay [6] worked out at 12.1 °C.
On to `c1ccc(NC2=NCCN2)cc1`, for which the half-maximal inhibitory concentration (IC50) in assay [1] was 182 µM; in assay [2], more than 25 µM; in assay [3] it was more than 455 µM.
For `CN(C)c1ccc(NC(=N)N)cc1` the same measures were 20.1 µM, more than 19 µM and more than 358 µM.
The matching figures for `N=C(N)Nc1ccc(NC(=O)c2ccccc2)cc1`: 122 µM, 10.4 µM and more than 309 µM.
Regarding `N=C(N)Nc1ccc2c(c1)Cc1cc(NC(=N)N)ccc1-2`, the IC50 was 0.024 µM in assay [1], 0.0023 µM in assay [2] and 4.7 µM in assay [3]. Also, the “Ratio IC50” value in assay [4] is given as 196; in assay [5], 2043.
For the molecule `Cc1ccc(NC2=NCCN2)cc1`, the concentration for half-maximal inhibition (IC50) in assay [1] was 262 µM; in assay [2] it was more than 23 µM; in assay [3], more than 425 µM.
For `CN(C)c1ccc(NC2=NCCN2)cc1` the same measures were 46.6 µM, more than 18 µM and more than 324 µM.
The matching figures for `CC(=O)c1ccc(NC2=NCCN2)cc1`: 54.6 µM, 5.7 µM and more than 375 µM.
For `CCc1ccc(NC(=N)N)cc1` the same measures were 45.7 µM, 9 µM and 310 µM.

What is called IC50 is the midpoint of a concentration-inhibition curve. For orientation: ΔTm means the change in melting temperature against a reference sample. What is called inhibition is the drop in the measured response relative to a control, in per cent. A lower inhibition goes with a response near the control.
